Experimental data as given in ChEMBL document CHEMBL4261627, “Design, synthesis and anti-melanogenic effect of cinnamamide derivatives” (Bioorg Med Chem, 2018).

Experiments:
B16-F10 [1] = assay: Antimelanogenic activity in mouse B16F10 cells assessed as inhibition of alpha-MSH-stimulated melanin synthesis at 25 uM measured after 24 hrs; assay type: functional; conditions: B16-F10, 24 h
Summary of the method: (§1)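 B16F10 cells were seeded at 5x10^4 cells/well and grown 24 h at 37 °C in 5% CO2. […] After PBS washes, melanin was dissolved in 1 N NaOH and read as absorbance at 405 nm. Triplicate, mean ± SEM.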

[2] = target: T1, Tyrosinase (Mus musculus) (UniProt P11344); assay: Inhibition of tyrosinase in alpha-MSH stimulated mouse B16F10 cells at 10 uM using L-dopa as substrate pretreated for 24 hrs followed by substrate addition and measured after 30 mins
T1 sequence (whole entry): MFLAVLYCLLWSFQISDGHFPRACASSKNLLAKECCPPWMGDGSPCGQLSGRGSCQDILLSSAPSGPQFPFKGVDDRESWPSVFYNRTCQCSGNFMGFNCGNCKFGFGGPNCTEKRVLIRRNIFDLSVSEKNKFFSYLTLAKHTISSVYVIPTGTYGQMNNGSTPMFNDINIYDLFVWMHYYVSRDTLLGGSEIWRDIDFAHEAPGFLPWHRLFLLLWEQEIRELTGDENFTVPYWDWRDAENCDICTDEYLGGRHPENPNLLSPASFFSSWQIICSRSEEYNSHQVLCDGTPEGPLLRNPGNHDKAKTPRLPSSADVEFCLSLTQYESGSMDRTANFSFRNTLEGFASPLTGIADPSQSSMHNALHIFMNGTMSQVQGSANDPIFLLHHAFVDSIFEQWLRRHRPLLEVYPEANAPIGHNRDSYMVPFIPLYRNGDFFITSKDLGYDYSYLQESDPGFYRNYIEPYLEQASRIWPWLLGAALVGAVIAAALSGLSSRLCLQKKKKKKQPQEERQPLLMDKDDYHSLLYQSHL
Summary of the method: (§2)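 Cells were lysed in pH 6.8 phosphate buffer with 0.1 mM PMSF and 1% Triton X-100, frozen at −80 °C, and spun. Supernatant (80 µL) was incubated with 20 µL of 10 mM L-dopa at 37 °C for 30 min and read at 500 nm. Triplicate.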

B16-F10 [3] = assay: Cytotoxicity against mouse B16F10 cells up to 25 uM after 24 hrs by WST8 assay; assay type: cell-based; conditions: b16-f10, 24 h
Summary of the method: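 B16F10 cells (from DMEM/10% FBS culture) were seeded at 1x10^4 cells/well and held 24 h at 37 °C, 5% CO2. Compound (0, 5, 10, 25 µM) was added for a further 24 h. WST-8 reagent was then applied for 30 min to 2 h at 37 °C and OD read at 450 nm. Viability expressed as % of control; triplicate.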

B16-F10 [4] = assay: Antimelanogenic activity in mouse B16F10 cells assessed as inhibition of alpha-MSH-stimulated melanin synthesis at 10 uM measured after 24 hrs; assay type: functional, cell-based; summary of the method: as §1
[5] = Antioxidant activity assessed as DPPH-radical scavenging activity at 1 mM incubated for 30 mins under dark condition; assay type: functional
Summary of the method: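 DPPH (0.2 mM in methanol, 180 µL) was mixed with 20 µL of compound from a 10 mM DMSO stock, giving 1 mM final. The mix was kept in the dark for 30 min and read at 517 nm, with L-ascorbic acid as reference. % scavenging = (Ac−As)/Ac × 100 against untreated control. Triplicate, mean ± SD.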

[6] = target: T1, Tyrosinase (Mus musculus); assay: Inhibition of tyrosinase in alpha-MSH stimulated mouse B16F10 cells using L-dopa as substrate pretreated for 24 hrs followed by substrate addition and measured after 30 mins; summary of the method: as §2
[7] = target: T1, Tyrosinase (Mus musculus); conditions: 400 uM

| SMILES | inhibition at 25 µM (B16-F10 [1]) [%] | inhibition [5] [%] | also measured |
| --- | --- | --- | --- |
| O=C(/C=C/c1ccc(O)cc1O)N1CCCCC1 | 61.8 | 30.7 | inhibition [2]: 23.3%; Activity (B16-F10 [3]): Non-Toxic; inhibition (B16-F10 [4]): Dose-dependent effect |
| O=C(/C=C/c1ccc(O)cc1O)N1CCCC1 | 78.3 | 22.3 | inhibition [2]: 38.3%; Activity (B16-F10 [3]): Non-Toxic; inhibition (B16-F10 [4]): Dose-dependent effect; inhibition [6]: Dose-dependent effect |
| O=C1O[C@H]([C@@H](O)CO)C(O)=C1O |  | 84.6 |  |
| COc1ccc(/C=C/C(=O)N2CCCC2)cc1O |  | 34.2 |  |
| O=C(/C=C/c1ccc(O)c(O)c1)N1CCCCC1 |  | 82.8 |  |
| OC[C@H]1O[C@@H](Oc2ccc(O)cc2)[C@H](O)[C@@H](O)[C@@H]1O |  |  | inhibition [7]: 51.7% |
| O=C(/C=C/c1ccc(O)c(O)c1)N1CCCC1 |  | 83.2 |  |
| O=C(/C=C/c1ccc(O)cc1)N1CCCC1 |  | 3.51 |  |
| COc1cc(/C=C/C(=O)N2CCCC2)ccc1O |  | 82.1 |  |
| O=c1cc(CO)occ1O [KOJIC ACID] | 37.6 |  |  |
| COc1cc(/C=C/C(=O)N2CCCCC2)ccc1O | 72.7 | 80.7 | inhibition [2]: 44%; Activity (B16-F10 [3]): Non-Toxic; inhibition (B16-F10 [4]): Dose-dependent effect; inhibition [6]: Dose-dependent effect |
| O=C(/C=C/c1ccc(O)cc1)N1CCCCC1 |  | 0.91 |  |
| COc1ccc(/C=C/C(=O)N2CCCCC2)cc1O |  | 37.6 |  |
